The values below come from ChEMBL document CHEMBL4513216, “Probing the Open Global Health Chemical Diversity Library for Multistage-Active Starting Points for Next-Generation Antimalarials” (ACS Infect Dis, 2020).

The series in a line: Toxicity liver stage against HepG2, at 10uM. In kind it is cell-based. On the set-up: test concentration 10 uM, cell line HepG2-A16-CD81EGFP. Conditions: human, HepG2-A16-CD81EGFP cells; read-out: INHIBITION
A digest of the protocol: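 Uninfected HepG2-A16-CD81EGFP cells, 3 × 10^3 per well, 1536-well, plated on prespotted compound at 10 μM final, parasite-free screening media added to match infected plates; puromycin 10 μM positive, DMSO 0.5% negative; run in parallel with 48 h PbLuc assay at 37 °C, 5% CO2; viability by CellTiter-Glo luminescence, normalized to controls.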
For `CSc1ccccc1NC(=O)C1CN(C(=O)c2ccc3c(c2)OCO3)C1`, the cytotoxicity at 10 µM was -12.3%.

For `Cc1nc(CN2CCC23CCN(C(=O)c2ccncc2)CC3)cs1`, the cytotoxicity at 10 µM turned out to be 0.933%.

Regarding `O=C([C@H]1CCS(=O)(=O)[C@@H]2CN(Cc3ccc(F)cc3)C[C@H]12)N1CCCC1`, the cytotoxicity at 10 µM turned out to be 2.96%.

`CC(C)CNC(=O)[C@H]1CCS(=O)(=O)[C@@H]2CN(Cc3cccnc3)C[C@H]12`: the cytotoxicity at 10 µM was -2.36%.

As to `CCOCc1ncn2c1CN(C(=O)Nc1ccccc1CC)CC2`, the cytotoxicity at 10 µM came out at 7.45%.

In the case of `O=C(Nc1ccc(F)cc1F)Nc1c[nH]c(=O)[nH]c1=O`, the cytotoxicity at 10 µM was -3.55%.

For `CCn1cc(CNC(=O)CC(C)C)cn1`, the cytotoxicity at 10 µM worked out at 4.18%.

Take `Cc1nc(N2CCN(C(=O)c3ccccn3)CC2)c2c(n1)c(C)nn2C`: the cytotoxicity at 10 µM turned out to be 5.06%.

As to `N#CCC1CC(c2ccc(F)cc2)=NO1` (stereo unspecified), the cytotoxicity at 10 µM was -2.37%.

As to `CCn1cc(CN(C)S(=O)(=O)c2cc(Cl)ccc2Cl)cn1`, the cytotoxicity at 10 µM turned out to be 8.6%.

For the molecule `O=C1CC(c2ccccc2)c2snc(C(=O)O)c2N1` (stereo unspecified), the cytotoxicity at 10 µM is -5.02%.

With `CC(C)NC(=O)[C@@H]1CN(C)C[C@]12COc1ccc(F)cc1C2=O`, the cytotoxicity at 10 µM came out at 2.17%.

With `Cc1nn(C)cc1-c1cc(C(=O)NCC(C)(C)c2ccccc2F)n[nH]1`, the cytotoxicity at 10 µM came to 6.82%.

Regarding `NC(=O)C1(c2cnccn2)CCCN1C(=O)Cc1ccsc1` (stereo unspecified), the cytotoxicity at 10 µM was found to be 1.54%.

For `O=C(C1CCOC1)N1Cc2ccccc2OC2(CCOCC2)C1` (stereo unspecified), the cytotoxicity at 10 µM was 1.32%.

As to `CC(O)c1cn(Cc2cccc(C(F)(F)F)c2)nn1` (stereo unspecified), the cytotoxicity at 10 µM worked out at 14.1%.

Regarding `CN(CC1CCOC1)c1ncc(Br)cn1` (stereo unspecified), the cytotoxicity at 10 µM stood at 4.23%.

For the molecule `Cc1ccc(S(=O)(=O)NC(=O)CCc2ccccc2)cc1N(C)C`, the cytotoxicity at 10 µM is -0.31%.

Turning to `CCn1cnnc1CCNC(=O)c1ccc(F)c(Br)c1`, the cytotoxicity at 10 µM was determined as 5.36%.

`NC(=O)CC1CCN(S(=O)(=O)N2CCCC2c2ccco2)CC1` (stereo unspecified): the cytotoxicity at 10 µM was 3.82%.

In the case of `CCOCCCNC(=O)N(C)Cc1ccc(SC)c(OC)c1`, the cytotoxicity at 10 µM was -5.41%.

For `CC(C)n1nc2c(cc1=O)CN(CCOc1ccccc1C#N)CC2`, the cytotoxicity at 10 µM came to 13.7%.

Take `Cc1ccsc1CN(C)C(=O)C1CCCN(C(N)=O)C1` (stereo unspecified): the cytotoxicity at 10 µM worked out at 5.09%.

Regarding `CCOCCC(=O)Nc1ccnn1-c1ccc(Cl)cc1`, the cytotoxicity at 10 µM is -12.6%.

Consider `Cc1ccc(C(=O)NS(=O)(=O)Cc2ccon2)c(C)c1`, for which the cytotoxicity at 10 µM was -3.16%.

Take `CC(=O)c1ccc(-n2c(C)cn(CCC(=O)NC(N)=O)c2=O)cc1`: the cytotoxicity at 10 µM turned out to be 14.3%.

Turning to `Cc1cc(C(C)(O)CNC(=O)c2ccc(Br)o2)c(C)o1` (stereo unspecified), the cytotoxicity at 10 µM is -0.159%.

For the molecule `Cc1nncn1CCNC(=O)C(C)(C)c1cccc(F)c1`, the cytotoxicity at 10 µM is 5.73%.

Consider `O=C(NCCNC(=O)N1CCC(c2ccccc2)C1)C1CC1` (stereo unspecified), for which the cytotoxicity at 10 µM was -3.08%.

`CCN(CC)C(CNS(=O)(=O)c1ccc(C(=O)NC)cc1)c1ccco1` (stereo unspecified): the cytotoxicity at 10 µM amounted to 4.62%.

`CC(C)C[C@@H](C(N)=O)n1cc(-c2cncnc2)nn1`: the cytotoxicity at 10 µM turned out to be 3.28%.

With `CNc1ccnc(N2CCC(c3nnc(CN4CCCC4)n3C)CC2)n1`, the cytotoxicity at 10 µM came to 0.715%.

With `O=C(NCCCOc1cccnc1)c1cn(Cc2ccccc2F)nn1`, the cytotoxicity at 10 µM was determined as 1.03%.

`CCCN1CCC(Cc2noc(-c3ncccc3C)n2)CC1`: the cytotoxicity at 10 µM worked out at 0.0119%.

With `Cc1cccc(CN2C[C@@H](CN3CCCN(C)CC3)C[C@H](CO)C2)n1`, the cytotoxicity at 10 µM was determined as 2.04%.

Consider `Cc1nn(C(C)C)c(C)c1CN1CCC(c2cc(C(C)C)n[nH]2)CC1`, for which the cytotoxicity at 10 µM turned out to be 1.34%.

In the case of `Cc1nc2ccccn2c1CN1C[C@@H](CN2CCOCC2)[C@@H](CO)C1`, the cytotoxicity at 10 µM was 1.73%.

With `CCc1ocnc1C(=O)N1CCOC(CCCC(C)C)C1` (stereo unspecified), the cytotoxicity at 10 µM stood at 4.29%.

For `CC(NC(=O)CCCc1ccc(Cl)cc1)c1n[nH]c(=O)[nH]1` (stereo unspecified), the cytotoxicity at 10 µM is 3.26%.

For `Cc1cc(=O)c2ccccc2n1CC1CCNC1` (stereo unspecified), the cytotoxicity at 10 µM is 5.98%.

Regarding `COc1ccccc1OCCCN1CCNC1=O`, the cytotoxicity at 10 µM stood at 1.5%.

For the molecule `O=C(c1ccnc(N2CCOC(C(F)(F)F)C2)c1)N1CCOCC1` (stereo unspecified), the cytotoxicity at 10 µM stood at 2.52%.

For the molecule `Cc1ccccc1C(C(=O)N(C)Cc1cnn(C)c1)N(C)C` (stereo unspecified), the cytotoxicity at 10 µM is -0.837%.

For the molecule `O=C(Cn1ccc2ccccc21)NCc1cc(N2CCOCC2)ncn1`, the cytotoxicity at 10 µM came to 4.44%.

In the case of `O=C(NCc1ccc2c(c1)CCCO2)c1cn2c(n1)CNCC2`, the cytotoxicity at 10 µM is -15.7%.

Consider `CC(C)C1CN(S(=O)(=O)N(C)C)CCCN1Cc1ccc(F)cc1` (stereo unspecified), for which the cytotoxicity at 10 µM turned out to be 5.17%.

As to `Cc1cccnc1[C@H](C)Nc1nc(-c2cccnc2)nc2c1CNC2`, the cytotoxicity at 10 µM is -8.52%.

As to `O=C(c1cnnn1-c1ccccc1)N1CCCC(c2ccn[nH]2)C1` (stereo unspecified), the cytotoxicity at 10 µM is -2.75%.

As for `CN(Cc1ccc2nsnc2c1)CC1(O)CNCCOC1` (stereo unspecified), the cytotoxicity at 10 µM was -5.03%.

`CN(C)C(=O)c1nc(CN2C(=O)OC[C@@H]2c2ccccc2)no1`: the cytotoxicity at 10 µM is -1.95%.

On to `COc1ccc(F)cc1C(C(=O)O)N1CCCN(C2CCCC2)CC1` (stereo unspecified), for which the cytotoxicity at 10 µM is -8.63%.

As to `CN(C(=O)Cc1ccn(C)c1)C1CCCN(C2Cc3ccccc3C2)C1` (stereo unspecified), the cytotoxicity at 10 µM stood at 4.77%.

Consider `O=C(c1cn(CC(=O)N2CCc3[nH]cnc3C2)c2ccccc12)C1CC1`, for which the cytotoxicity at 10 µM was determined as 10.2%.

With `CC(Cn1ccnc1)NCc1n[nH]c2c1CCC2` (stereo unspecified), the cytotoxicity at 10 µM stood at 6.07%.

Turning to `CSCCCN1C[C@H](NC(=O)c2cnn(C)c2)[C@@H](C2CC2)C1`, the cytotoxicity at 10 µM was 4.43%.

On to `CCN(CC)C1CCN(C(=O)c2cc(CC(C)C)nn2CC)C1` (stereo unspecified), for which the cytotoxicity at 10 µM was -7.74%.

For the molecule `O=C(O)C1c2nc[nH]c2CCN1Cc1ccccc1-c1ccccc1` (stereo unspecified), the cytotoxicity at 10 µM was -10.5%.

In the case of `CC(C)[C@H]1CN(c2ccnc(N)n2)C[C@@H]1NC(=O)C1(C#N)CCOCC1`, the cytotoxicity at 10 µM was -2.8%.

For the molecule `Cc1cnn(C2(C(=O)O)CCN(c3ccncc3F)CC2)c1`, the cytotoxicity at 10 µM was -1.94%.

Turning to `COc1ccccc1OC1CCN(C(=O)c2cnc(C)s2)CC1`, the cytotoxicity at 10 µM was -19.2%.

For `CC(C)(C)c1ccc(C(=O)C2CCCN(C(=O)CNS(C)(=O)=O)C2)cc1` (stereo unspecified), the cytotoxicity at 10 µM turned out to be 4.1%.

For `O=C(CN1CCOc2ccccc2C1)NCc1cc2n(n1)CCCNC2`, the cytotoxicity at 10 µM worked out at 8.1%.

As to `CC(COc1ccccc1)NCc1cn2ccccc2n1` (stereo unspecified), the cytotoxicity at 10 µM is 16.6%.

For the molecule `Cc1ccccc1SC1CCN(C(=O)C2CNC(=O)N2)CC1` (stereo unspecified), the cytotoxicity at 10 µM was -2.22%.

As for `CCCc1noc(CNc2ccc(C(=O)N3CCCC3)cc2C)n1`, the cytotoxicity at 10 µM was -2.83%.

Regarding `Cc1ccc(F)c(NS(=O)(=O)c2cc(C(=O)O)oc2C)c1`, the cytotoxicity at 10 µM was -3.52%.

`CC(C)CCC(C)NC(=O)CN1C=Nc2ccccc2S1(=O)=O` (stereo unspecified): the cytotoxicity at 10 µM is -1.64%.

With `CC(Cn1cccn1)NCc1nc(-c2ccco2)no1` (stereo unspecified), the cytotoxicity at 10 µM was -2.66%.

As for `NS(=O)(=O)c1ccc(C(=O)N2CCCC2c2ccccc2)o1` (stereo unspecified), the cytotoxicity at 10 µM was -6.48%.

Consider `Cc1ncsc1C(=O)NCc1ccnc(N2CCN(C)CC2)c1`, for which the cytotoxicity at 10 µM was -6.92%.

On to `COc1ccccc1NC(=O)NCC(O)c1ccc(F)cc1F` (stereo unspecified), for which the cytotoxicity at 10 µM stood at 4.1%.

Turning to `O=C1NCC(C(=O)Nc2ncc(Cc3cccc(F)c3)s2)N1` (stereo unspecified), the cytotoxicity at 10 µM was -2.45%.

For `CCN(Cc1c(F)cccc1F)Cn1nc(C)c2c(C)onc2c1=O`, the cytotoxicity at 10 µM was -1.52%.

With `Cc1nccn1CCCC(=O)N1CCC(N(C)c2cccnn2)CC1`, the cytotoxicity at 10 µM was -13.4%.

For `Cc1nn(C)c(C)c1C1CCCN1C(=O)c1nccnc1N` (stereo unspecified), the cytotoxicity at 10 µM was -3.08%.

For `CCN1CCOC(CNCc2ccccc2OCC(=O)N(C)C)C1` (stereo unspecified), the cytotoxicity at 10 µM was -15.4%.

In the case of `Cc1cc(NC(=O)CCN(CC2CCOC2)C2CC2)no1` (stereo unspecified), the cytotoxicity at 10 µM was -0.794%.

For the molecule `c1cnnc(N2CCCC2CNc2nc3ccccc3o2)c1` (stereo unspecified), the cytotoxicity at 10 µM was -2.96%.

For `CS(=O)(=O)Cc1ccc(CNC(=O)c2cccnc2O)cc1`, the cytotoxicity at 10 µM was 0.481%.

`CN(Cc1nnc2n1CCC2)C(=O)Cc1ccc2c(c1)OCCO2`: the cytotoxicity at 10 µM was -7.86%.

For the molecule `CCn1cnnc1C1CCN(C(=O)C(OC)c2ccccc2)CC1` (stereo unspecified), the cytotoxicity at 10 µM came out at 5.25%.

As for `CSCC[C@H](N)c1nnc(SCc2cc(C)ccc2C)o1`, the cytotoxicity at 10 µM was 0.0308%.

For the molecule `O=C(c1ncccn1)N1CCC2(CC1)COC(COc1ccccn1)C2` (stereo unspecified), the cytotoxicity at 10 µM was -1.96%.

Regarding `CN(C)C(=O)COCC1CN(Cc2ccoc2)Cc2ncn(C)c21` (stereo unspecified), the cytotoxicity at 10 µM came out at 5.99%.

Regarding `Cc1ccc(C2(CN3CCN(Cc4cnc(C)n4C)CC3)CC2)cc1`, the cytotoxicity at 10 µM is -3.99%.

Consider `O=S1(=O)NC[C@H]2CCN(Cc3ccccc3)CC[C@H]21`, for which the cytotoxicity at 10 µM was -10.5%.

As for `COc1ccc(CN2CCC3(CC2)NC(=O)CC3c2cnn(C)c2)cc1` (stereo unspecified), the cytotoxicity at 10 µM stood at 0.424%.

`CC(=O)N1C[C@H]2CCCC(N3CCN(c4ncccn4)CC3)[C@H]2C1` (stereo partly specified): the cytotoxicity at 10 µM came out at 9.46%.

Consider `COc1cc(CNC(C)Cn2cccn2)cc2c1OCO2` (stereo unspecified), for which the cytotoxicity at 10 µM came to 1.58%.

For the molecule `CN(C)CCOCc1cncc2c1CCN(C1CCOCC1)C2`, the cytotoxicity at 10 µM was found to be 4.62%.

Consider `Cc1cccc(CN2CCC3(CCCN(C(=O)c4ccsc4)C3)C2=O)n1` (stereo unspecified), for which the cytotoxicity at 10 µM is -1.14%.

`N#Cc1ccccc1C(=O)N1C[C@@H]2CC[C@H]1CN(c1ncccn1)C2`: the cytotoxicity at 10 µM was 2.43%.

For the molecule `CCOC(=O)N1C[C@@H]2CC[C@H]1CN(Cc1ccccc1)C2`, the cytotoxicity at 10 µM worked out at 2.7%.

Consider `CCCn1cc(Cl)c(C(=O)N2C[C@H]3CC(OC)C[C@H]3C2)n1` (stereo partly specified), for which the cytotoxicity at 10 µM was found to be 0.19%.

`CS(=O)(=O)N1C[C@H]2CC[C@@H](C1)N(C(=O)CCn1cnc3ccccc31)C2`: the cytotoxicity at 10 µM amounted to 4.11%.

On to `CC(C)=CCN1C(=O)[C@@H]2CC[C@H]1CN(c1ncccc1F)C2`, for which the cytotoxicity at 10 µM was 9.72%.
